Measurements from ChEMBL document CHEMBL5715946 (Chem Biol, 2010).
Calls of active or inactive are those of the source. The rule behind the calls is not given here.

Columns and labels:
[1] = tested on: Antioxidant response element; experiment: Induction of rat ARE activity expressed in rat H9c2 cells assessed as increase in ARE luciferase activity measured after 24 hrs by steady-glo luciferase Assay; format: cell-based
Procedure, shortened: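 H9c2 cells transiently transfected with pGL3-ARE-Luc or pGL3-mARE-Luc, compound exposure 24 hr, luciferase read by Steady-Glo. MEC2.0 is the concentration giving a doubling of luciferase activity. Mean ± SD, n = 4.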

[2] = molecular target: Macrophage migration inhibitory factor (Rattus norvegicus) (UniProt P30904); experiment: Inhibition of [3H]-BTZO-1 binding to recombinant rat C-terminal His-tagged MIF expressed in Escherichia coli BL21 (DE3) at 100 uM measured after 3 hrs by SPA relative to control
Target sequence in this assay (P30904 whole entry, looked up): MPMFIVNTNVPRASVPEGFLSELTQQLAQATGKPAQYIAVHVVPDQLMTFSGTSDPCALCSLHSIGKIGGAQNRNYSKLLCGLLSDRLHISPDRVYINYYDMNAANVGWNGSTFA

[3] = molecular target: Macrophage migration inhibitory factor (Rattus norvegicus, UniProt P30904); experiment: Inhibition of recombinant rat MIF expressed in Escherichia coli BL21 (DE3) assessed as reduction in tautomerase activity using L-dopachrome carboxy-methyl ester as substrate by spectrophotometry
Procedure, shortened: (§1)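 Purified recombinant rat MIF tautomerase assayed with purified L-dopachrome carboxy-methyl ester as substrate in pH 6.0 buffer; rate taken over the initial 30 s. Mean ± SD, n = 4.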

[4] = molecular target: Macrophage migration inhibitory factor (Rattus norvegicus) (UniProt P30904); experiment: Inhibition of recombinant rat MIF expressed in Escherichia coli BL21 (DE3) assessed as reduction in tautomerase activity at 30 uM using L-dopachrome carboxy-methyl ester as substrate by spectrophotometry relative to control; procedure, shortened: as §1
Target sequence in this assay (P30904 2-115 limits assumed): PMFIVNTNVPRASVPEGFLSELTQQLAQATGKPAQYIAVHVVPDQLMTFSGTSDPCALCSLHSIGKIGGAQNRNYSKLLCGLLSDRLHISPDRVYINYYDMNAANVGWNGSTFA

[5] = molecular target: Macrophage migration inhibitory factor (Rattus norvegicus) (UniProt P30904); experiment: Inhibition of [3H]-BTZO-1 binding to recombinant rat C-terminal His-tagged MIF expressed in Escherichia coli BL21 (DE3) measured after 3 hrs by SPA
Target sequence in this assay (P30904 whole entry, looked up): as the sequence (P30904 whole entry, looked up) above

Cardiac muscle cell = experiment: Cytoprotective activity against serum deprivation-induced neonatal Wistar rat cardiomyocyte death assessed as increase in cell viability measured after 4 days by WST-8 assay; format: functional; settings: time 4 day
Procedure, shortened: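 Primary neonatal rat cardiomyocytes were isolated by proteinase digestion, with preplating to remove adherent non-myocytes. Death was induced by serum deprivation at low density (3×10^5 cells/ml) for 4 days with compound present. Viability was read by WST-8. MEC1.5 is the concentration giving a 50% rise in viability. n = 3.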

[6] = molecular target: Macrophage migration inhibitory factor (Rattus norvegicus) (UniProt P30904); experiment: Binding affinity to recombinant rat MIF expressed in Escherichia coli BL21 (DE3) by chromatography
Target sequence in this assay (P30904 2-115 limits assumed): as the sequence (P30904 2-115 limits assumed) above

[7] = tested on: Antioxidant response element; experiment: Induction of ARE activity in serum-deprived neonatal Wistar rat cardiomyocytes assessed as increase in HO-1 mRNA level up to 3 uM measured after 24 hrs by RT-qPCR analysis; format: cell-based; settings: Cardiomyocyte
Procedure, shortened: (§2)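 Neonatal rat cardiomyocytes exposed to samples or vehicle in M-199 with 1% penicillin-streptomycin, no serum, for 24 hr. GST Ya and HO-1 mRNA measured by real-time qPCR (mean ± SD, n = 3); protein by western blot with β-actin as control.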

Rattus norvegicus [8] = experiment: (§3) Cardioprotective effect against ischemia reperfusion injury in Wistar rat myocardial infarction model assessed as area at risk at 10 mg/kg, ip administered 1 hr prior to LAD occlusion and 2 and 8 hr after reperfusion and measured after 24 hrs by Evans blue dye based assay (reference value: 46 +/- 3%); format: functional; settings: time 25 hrs
Procedure, shortened: (§4)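 Anaesthetized rats; LAD coronary occlusion 25 min followed by 24 hr reperfusion. Compound 10 mg/kg i.p. given 1 hr before occlusion and 2 and 8 hr after reperfusion; vehicle controls, n = 13. Area at risk given as % of LV, infarct size as % of area at risk. Mean ± SEM.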

Rattus norvegicus [9] = experiment: as §3, with “reduction in infarct size” for “area at risk”, “relative to control” for “(reference value: 46 +/- 3%)”; format: functional; design: scale not given: the % may be the effect or the level left; settings: time 25 hrs; procedure, shortened: as §4
[10] = tested on: Antioxidant response element; experiment: Induction of ARE activity in serum-deprived neonatal Wistar rat cardiomyocytes assessed as increase in GST Ya expression up to 400 nM measured after 24 hrs by Western blot analysis; format: cell-based; settings: Cardiomyocyte; procedure, shortened: as §2
[11] = tested on: Antioxidant response element; experiment: Induction of ARE activity in serum-deprived neonatal Wistar rat cardiomyocytes assessed as increase in HO-1 expression up to 400 nM measured after 24 hrs by Western blot analysis; format: cell-based; settings: Cardiomyocyte; procedure, shortened: as §2
[12] = tested on: Antioxidant response element; experiment: Induction of ARE activity in serum-deprived neonatal Wistar rat cardiomyocytes assessed as increase in GST Ya mRNA level up to 3 uM measured after 24 hrs by RT-qPCR analysis; format: cell-based; settings: Cardiomyocyte; procedure, shortened: as §2
[13] = molecular target: Macrophage migration inhibitory factor (Rattus norvegicus) (UniProt P30904); experiment: Binding affinity to MIF in Wistar rat isolated heart by chromatography; format: tissue-based
Target sequence in this assay (P30904 2-115 limits assumed): as above

[14] = molecular target: Macrophage migration inhibitory factor (Rattus norvegicus) (UniProt P30904); experiment: Induction of MIF-stimulated ARE activity in rat H9c2 cells assessed as increase in HO-1 expression at 3 uM incubated for 6 hrs by RT-qPCR analysis; format: cell-based
Target sequence in this assay (P30904 2-115 limits assumed): as above

[15] = molecular target: Macrophage migration inhibitory factor (Rattus norvegicus) (UniProt P30904); experiment: Induction of MIF-stimulated ARE activity in rat H9c2 cells assessed as increase in GST Ya expression at 3 uM incubated for 24 hrs by RT-qPCR analysis; format: cell-based
Target sequence in this assay (P30904 2-115 limits assumed): as above

[16] = tested on: Antioxidant response element; experiment: Induction of rat ARE activity expressed in MIF-stimulated rat H9c2 cells assessed as increase in ARE luciferase activity at 1 uM measured after 24 hrs by steady-glo luciferase Assay; format: cell-based
Procedure, shortened: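 H9c2 cells transiently transfected with pGL3-ARE-Luc (rat GST Ya ARE) or mutant-ARE control plasmid, then treated with rMIF with or without 1 μM compound for 24 hr. Luciferase by Steady-Glo; mean ± SD, n = 4.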

[17] = molecular target: Macrophage migration inhibitory factor (Rattus norvegicus) (UniProt P30904); experiment: Binding affinity to MIF in Wistar rat isolated heart by SPR analysis; format: tissue-based
Procedure, shortened: (§5)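 BTZO-12-type sensor chip probed with rat heart protein; bound protein recovered by microrecovery elution, then identified by silver staining and by western blot with anti-MIF antibody.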
Target sequence in this assay (P30904 2-115 limits assumed): as above

[18] = molecular target: Macrophage migration inhibitory factor (Rattus norvegicus) (UniProt P30904); experiment: Binding affinity to rat C-terminal His-tagged MIF expressed in Escherichia coli BL21 (DE3) by SPR analysis
Procedure, shortened: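 Sensor chip carrying immobilized BTZO-12; MIF (wild type or point mutants) passed over it and specific binding monitored by surface plasmon resonance.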

[19] = molecular target: Macrophage migration inhibitory factor (Rattus norvegicus) (UniProt P30904); experiment: Binding affinity to MIF in Wistar rat isolated heart by Western blot analysis; format: tissue-based; procedure, shortened: as §5
[20] = molecular target: Macrophage migration inhibitory factor (Rattus norvegicus) (UniProt P30904); experiment: Binding affinity to MIF in Wistar rat isolated heart by silver staining based assay; format: tissue-based; procedure, shortened: as §5

Chain of Macrophage migration inhibitory factor (P30904 2-115 limits assumed): as above

| Compound | MEC2 [1] | inhibition [4] | MEC1.5 (Cardiac muscle cell) | other results |
| --- | --- | --- | --- | --- |
| COC(=O)CC1CC(c2ccc(O)cc2)=NO1 (stereo not drawn) | > 30 µM | 30% |  | inhibition [2]: 12%; IC50 [3]: 68 µM |
| CCCCC/C=C/C=C1/C(=O)C=C[C@@H]1C/C=C\CCCC(=O)O | 7.3 µM |  |  | IC50 [5]: 3.6 µM; IC50 [3]: 3.7 µM |
| Cc1cc(C)c2sc(-c3cccc(CCCOCCC(=O)O)n3)nc(=O)c2c1 | > 10 µM |  | >1000 nM | Activity [6]: inactive |
| O=C(O)CCOCCCc1cccc(-c2nc(=O)c3cccnc3s2)n1 | > 10 µM |  | >1000 nM | Activity [6]: inactive |
| O=C(O)CCc1cccc(-c2nc(=O)c3ccccc3s2)n1 | 2.3 µM | 14% | 39 nM | Activity [1]: Dose-Dependent Effect; Activity [7]: Active; Activity (Rattus norvegicus [8]): 48%; Activity (Rattus norvegicus [9]): 45%; Activity [10]: Active; Activity [11]: Active; Activity [12]: Active |
| O=C(O)CCOCCCc1cccc(-c2nc(=O)c3ccccc3s2)n1 | 2.2 µM |  | 53 nM | Activity [13]: Active; Activity [6]: Active |
| Cc1cc(C)c2sc(-c3ccccn3)nc(=O)c2c1 | > 10 µM |  | >1000 nM |  |
| O=C(O)CCOCCCc1ccc(-c2nc(=O)c3ccccc3s2)nc1 | 1.6 µM |  | 39 nM | Activity [13]: Active; Activity [6]: Active |
| O=c1nc(-c2ccccn2)sc2ncccc12 | > 10 µM | 5% | >1000 nM |  |
| Cc1cccc2c(=O)nc(-c3ccccn3)sc12 | > 10 µM | 6% | >1000 nM | Activity [14]: inactive; Activity [10]: inactive; Activity [11]: inactive; Activity [15]: inactive; Activity [16]: inactive |
| O=C(O)CCOCCCc1cccc(C2NC(=O)c3ccccc3S2)n1 (stereo not drawn) | > 10 µM |  | >1000 nM | Activity [6]: inactive |
| O=c1nc(-c2cccnc2)sc2ccccc12 | 0.8 µM | 12% | 39 nM |  |
| C[S@+]([O-])CCCCN=C=S | 4.4 µM |  |  |  |
| Cc1cccc2c(=O)nc(-c3cccc(C(=O)NCCCCCCN)n3)sc12 | > 10 µM |  |  | Activity [17]: inactive; Activity [18]: inactive |
| NCCCCCCNC(=O)c1cccc(-c2nc(=O)c3ccccc3s2)n1 | 1.1 µM |  |  | Activity [19]: Active; Activity [17]: Active; Activity [18]: Active; Activity [20]: Active |
| O=C1NC(c2ccccn2)Sc2ccccc21 (stereo not drawn) [BTZO-4] | > 10 µM | 3% | >1000 nM |  |
| CC(C)(C)c1cc(O)ccc1O [E319] | 5.7 µM |  |  | IC50 [5]: 1.1 µM; IC50 [3]: > 30 µM |
| C[S@@+]([O-])CCCCN=C=S [L-SULFORAPHANE] |  |  |  | IC50 [5]: 25 µM; IC50 [3]: 4.4 µM |
| Cc1c(C)c2c(c(C)c1O)CCC(C)(C(=O)O)O2 (stereo not drawn) [TROLOX] |  |  | 160000 nM |  |
